Measured values pooled from the literature.
USP51: Ubiquitin carboxyl-terminal hydrolase 51 (USP51, Homo sapiens, UniProt Q70EK9)
PDE10A: cAMP and cAMP-inhibited cGMP 3',5'-cyclic phosphodiesterase 10A (PDE10A, Homo sapiens, UniProt Q9Y233)
CASP3: Caspase-3 (CASP3, Homo sapiens, UniProt P42574)

The inhibition of C[C@H]1C(=O)O[C@@H]2CCN3CC=C(COC(=O)[C@](C)(O)[C@]1(C)O)[C@H]23 is reported as 42% (USP51; enzyme activity; inhibitor; 5 µM).
COCc1c(-c2cc3cc(C)cc(OC)c3s2)c2c(N)ncnn2c1CN1CCNC(=O)C1 gave an inhibition of 11% (Growth hormone secretagogue receptor type 1 (GHSR, Homo sapiens, UniProt Q92847); ligand displacement; radioligand; 10 µM).
For O=C(Nc1cccnn1)N1CCN([C@@H]2CCOc3cc(C(F)(F)F)ccc32)CC1, the inhibition was -13% (Melanin-concentrating hormone receptor 1 (MCHR1, Homo sapiens, UniProt Q99705); cell-free assay; 20 µM).
The inhibition of C#Cc1n[nH]c2c(-c3cn([C@@H](C)c4ccccc4)c(=O)[nH]c3=O)cc(F)cc12 is reported as -0.1% (AP2-associated protein kinase 1 (AAK1, Homo sapiens, UniProt Q2M2I8); enzyme activity; inhibitor; 0.1 µM).
For Cc1ncc(C)n2nc(/C=C/c3nc(N4CCCC4)cc(N4CCOCC4)n3)nc12, the inhibition was -9% (Prostaglandin F2-alpha receptor (PTGFR, Homo sapiens, UniProt P43088); ligand displacement; 10 µM).
With CC[C@@]1(O)C(=O)OCc2c1cc1n(c2=O)Cc2cc3ccccc3nc2-1 the inhibition was 0% (USP51; enzyme activity; inhibitor; 5 µM).
With Cn1cc(-c2cccc(N3CCc4c(sc5c4CC(C)(C)C5)C3=O)c2CO)cc(Nc2ccncn2)c1=O the inhibition was -5% (Calcium/calmodulin-dependent protein kinase type IV (CAMK4, Homo sapiens, UniProt Q16566); enzyme activity; inhibitor; 1 µM).
The inhibition of c1ccc(C(NCCNC(c2ccccc2)c2ccccc2)c2ccccc2)cc1 is reported as 0% (PDE10A; enzyme activity; inhibitor; 10 µM).
With CC1=C2[C@H]3OC(=O)[C@@H](C)[C@@H]3CC[C@@]2(C)C=CC1=O the inhibition was 28% (USP51; enzyme activity; inhibitor; 5 µM).
With CC(=O)N[C@@H](CC(=O)O)C(=O)N[C@@H](CC(N)=O)C(=O)N[C@@H](CC(C)C)C(=O)N[C@H](C=O)CC(=O)O the inhibition was 80% (CASP3; enzyme activity; inhibitor; 0.1 µM).
COC(=O)C[C@](O)(CCC(C)(C)O)C(=O)O[C@@H]1C(OC)=C[C@]23CCCN2CCc2cc4c(cc2[C@H]13)OCO4 has an inhibition of 0% (USP51; enzyme activity; inhibitor; 5 µM).
For C#Cc1n[nH]c2c(-c3cn(C(C)c4ccccn4)c(=O)[nH]c3=O)cc(F)cc12 (stereo not shown), the inhibition was 7% (Serine/threonine-protein kinase Chk1 (CHEK1, Homo sapiens, UniProt O14757); enzyme activity; inhibitor; 1 µM).
For O=C1CCC[C@@H]2[C@H]3CCCN4CCC[C@H](CN12)[C@@H]34, the inhibition was 0% (USP51; enzyme activity; inhibitor; 5 µM).
CC(C)N1CCC[C@H]1CNC(=O)c1cn(C2CCCC2)c(=O)c2c1c1ccccc1n2C gave an inhibition of -2% (Sodium- and chloride-dependent GABA transporter 1 (Slc6a1, Rattus norvegicus, UniProt P23978); ligand displacement; radioligand; 10 µM).
The inhibition of CN(C)C(=O)COC(=O)Cc1ccc(OC(=O)c2ccc(NC(=N)N)cc2)cc1 is reported as 0% (CASP3; enzyme activity; inhibitor; 10 µM).
With C[C@H](C(=O)N[C@H]1COc2ccccc2[C@@H]1S(C)(=O)=O)c1ccc(F)cc1 the inhibition was -4% (PDE10A; enzyme activity; inhibitor; 10 µM).
